Assay results gathered from unrelated publications.
Lines come from different studies, so protocols differ. pIC50: −log10 of the molar value.
Cell line: HeLa
Effect on: cell growth or viability

| Compound | method | time | pIC50 |
| --- | --- | --- | --- |
| CC(C)CCOc1cc(C[n+]2c(-c3ccc(F)cc3)n(CCC(C)C)c3ccccc32)c(OCCC(C)C)c2ccccc12 | MTT | 24 h | 5.03 |
| COc1cccc2c1C(=O)c1c(O)c3c(c(O)c1C2=O)C[C@@](O)(C(=O)CO)C[C@@H]3O[C@H]1C[C@H](N)[C@H](O)[C@H](C)O1 | MTT | – | 5.16 |
| CC(C)CCOc1cc(C[n+]2c(-c3ccccc3)n(CCC(C)C)c3ccccc32)c(OCCC(C)C)c2ccccc12 | MTT | 24 h | 5.14 |
| CCC(=CCc1c(O)cc2c(c1O)C(=O)CC(c1ccc(O)cc1)O2)CC (stereo in doubt) | MTT | 48 h | 4.72 |
| COc1cc(C(=O)C[n+]2cn(CCC(C)C)c3ccccc32)c(OC)c2ccccc12 | MTT | 24 h | 4.77 |
| CCC(=CCc1c(O)cc2c(c1O)C(=O)C[C@H](c1ccccc1O)O2)CC | MTT | – | 4.43 |
| O=[N+]([O-])c1ccc(NC(=S)N/N=C/c2cccc3cc4ccccc4nc23)cc1 | MTT | 48 h | 5.12 |
| Cc1sc2c(c1C)C(c1ccc(Cl)cc1)=N[C@@H](CC(=O)NCCCCNC(=O)COc1cccc3c1C(=O)N(C1CCC(=O)NC1=O)C3=O)c1nnc(C)n1-2 (some centres unmarked) | CCK-8 | 72 h | < 5.00 |
| CN(C)c1cccc(Nc2nc(-c3ccncc3)nc3c2CNCC3)c1 | MTT | – | 4.49 |
| Cc1ccc(NC(=O)Cn2cc(COc3ncnc4[nH]cnc34)nn2)c(C)c1 | MTT | – | 4.67 |
| CCCNC(=S)N/N=C/c1cccc2cc3ccccc3nc12 | MTT | 48 h | 4.44 |
| CN1C(=O)C(=O)c2cc3c(c4c2c1cc1ccccc14)OCO3 | MTT | 75 h | 4.24 |
| Fc1ccc(NC(=S)N/N=C/c2cccc3cc4ccccc4nc23)cc1 | MTT | 48 h | 4.74 |
| Cc1n(CCC(C)C)c2ccccc2[n+]1Cc1cc(OCCC(C)C)c2ccccc2c1OCCC(C)C | MTT | 24 h | 5.12 |
| CSc1ccccc1-c1cc(C(N)=O)c2[nH]c3c(c2c1)CC(N)CC3 (centres unmarked) | – | – | 5.84 |
| COc1cccc2c1C(=O)c1c(O)c3c(c(O)c1C2=O)C[C@@](O)(C(=O)CO)C[C@@H]3O[C@H]1C[C@H](N)[C@H](O)[C@H](C)O1 | MTT | 48 h | 6.29 |
| COc1cccc2c1C(=O)c1c(O)c3c(c(O)c1C2=O)C[C@@](O)(C(=O)CO)C[C@@H]3O[C@H]1C[C@H](N)[C@H](O)[C@H](C)O1 | – | – | 7.52 |
| COc1ccc(CNC(=O)Cn2cc(COc3ncnc4[nH]cnc34)nn2)cc1 | MTT | – | 4.53 |
| CC(C)CCn1c[n+](CC(=O)c2cc(OC(C)C)c3ccccc3c2OC(C)C)c2ccccc21 | MTT | 24 h | 4.89 |
| Fc1ccccc1Nc1nc(-c2ccncc2)nc2c1CNCC2 | MTT | – | < 4.00 |
| CC(=O)O[C@@]12CO[C@@H]1C[C@H](O)[C@@]1(C)C(=O)[C@H](O)C3=C(C)[C@@H](OC(=O)[C@H](O)[C@@H](NC(=O)OC(C)(C)C)c4ccccc4)C[C@@](O)([C@@H](OC(=O)c4ccccc4)[C@H]21)C3(C)C | MTT | 48 h | 4.22 |
| COc1cccc(NC(=S)N/N=C/c2cccc3cc4ccccc4nc23)c1 | MTT | 48 h | 4.33 |
| CC(=O)O[C@H]1C(=O)[C@@]2(C)[C@H]([C@H](OC(=O)c3ccccc3)[C@]3(O)C[C@H](OC(=O)[C@H](O)[C@@H](NC(=O)c4ccccc4)c4ccccc4)C(C)=C1C3(C)C)[C@]1(OC(C)=O)CO[C@@H]1C[C@@H]2O | MTT | 48 h | 4.80 |
| CC(C)CCOc1cc(C[n+]2c(CO)n(CCC(C)C)c3ccccc32)c(OCCC(C)C)c2ccccc12 | MTT | 24 h | 4.93 |
| Cc1cccc(NC(=O)Cn2cc(COc3ncnc4[nH]cnc34)nn2)c1 | MTT | – | 4.54 |
| CC(C)CCOc1cc(C(=O)C[n+]2ccn(CCC(C)C)c2)c(OCCC(C)C)c2ccccc12 | MTT | 24 h | 5.00 |
| CC(C)CNC(=S)N/N=C/c1cccc2cc3ccccc3nc12 | MTT | 48 h | 4.59 |
| COc1ccc(-c2n(CCC(C)C)c3ccccc3[n+]2Cc2cc(OCCC(C)C)c3ccccc3c2OCCC(C)C)cc1 | MTT | 24 h | 4.96 |
| COc1cccc(-c2cc(NCc3ccc4c(c3)OCO4)nc(N)n2)c1 | CCK-8 | 72 h | 6.73 |
